From ChEMBL document CHEMBL1123305, “Synthesis and gastric antisecretory properties of alpha chain diene derivatives of misoprostol” (1986) come the findings set out here.

The term inhibition in vivo denotes the percentage by which the read-out fell short of the control. A high value points to strong suppression. As usually defined, the ED50 is the dose that gives a 50% effect, or the effect in half of the subjects. Higher therefore signals weaker potency.

Test system in one assay: not listed separately
Nature of the assay: Ratio of ED50 value of diarrheal effect to that of ED50 value of antisecretory effect. Format: functional.
Conditions: not given
The essentials:
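Ratio of rat oral diarrheal ED50 at 8 h to intragastric antisecretory ED50 in histamine-stimulated gastric fistula dogs (4-h total acid output).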
As to `CCCCC(C)(O)C/C=C/[C@H]1[C@H](O)CC(=O)[C@@H]1C/C=C\C=C\CC(=O)OC` (stereo not given in full), the Ratio is 7120.

Take `CCCCC(C)(O)C/C=C/[C@H]1[C@H](O)CC(=O)[C@@H]1CCCCCCC(=O)OC` (stereo not given in full) [MISOPROSTOL]: the Ratio turned out to be 1310.

`CCCCC(C)(O)C/C=C/[C@H]1[C@H](O)CC(=O)[C@@H]1CC/C=C\CCC(=O)OC` (stereo not given in full) [ENISOPROST]: the Ratio came out at 1240.

A further assay concerns Canis familiaris. Nature of the assay: Intravenous gastric antisecretory activity against histamine-stimulated Heidenhain Pouch (HP) dogs at 1 ug/kg. The conditions noted are these: Canis lupus familiaris, Stomach. Format: functional. The method, boiled down: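 Conscious, 18-h-fasted Heidenhain pouch dogs in Pavlov stands, iv 0.15 M NaCl infusion, used at most weekly. Histamine 1.0 mg/h was infused after a 15–30-min basal period. At steady state (about 1 h), a single iv bolus was given in ethanol stock diluted with isoosmotic pH 7.4 phosphate buffer (≤20% ethanol). Acid was titrated to pH 7.0 over 15-min collections; percent inhibition was taken from maximum inhibition of total acid output.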
`CCCCC(C)(O)C/C=C/[C@H]1[C@H](O)CC(=O)[C@@H]1CC/C=C\C=C\C(=O)OC` (stereo not given in full) came in with an inhibition in vivo at 0.001 mg/kg of 41%.

As to `CCCCC(C)(O)C/C=C/[C@H]1[C@H](O)CC(=O)[C@@H]1CC/C=C/C=C/C(=O)OC` (stereo not given in full), the inhibition in vivo at 0.001 mg/kg came to 53%.

The molecule `CCCCC(C)(O)C/C=C/[C@H]1[C@H](O)CC(=O)[C@@H]1C/C=C/C=C\CC(=O)OC` (stereo not given in full) returned an inhibition in vivo at 0.001 mg/kg of 96%.

Molecule `CCCCC(C)(O)C/C=C/[C@H]1[C@H](O)CC(=O)[C@@H]1C/C=C\C=C\CC(=O)OC` (stereo not given in full) came in with an inhibition in vivo at 0.001 mg/kg of 83%.

The molecule `CCCCC(C)(O)C/C=C/[C@H]1[C@H](O)CC(=O)[C@@H]1C/C=C/C=C/CC(=O)OC` (stereo not given in full) displayed an inhibition in vivo at 0.001 mg/kg of 21%.

`CCCCC(C)(O)C/C=C/[C@H]1[C@H](O)CC(=O)[C@@H]1CCCCCCC(=O)OC` (stereo not given in full) [MISOPROSTOL] yielded an inhibition in vivo at 0.001 mg/kg of 79%.

In the case of `CCCCC(C)(O)C/C=C/[C@H]1[C@H](O)CC(=O)[C@@H]1C/C=C/C/C=C/C(=O)OC` (stereo not given in full), 0.001 mg/kg produced 68% inhibition in vivo.

Take `CCCCC(C)(O)C/C=C/[C@H]1[C@H](O)CC(=O)[C@@H]1CC/C=C\CCC(=O)OC` (stereo not given in full) [ENISOPROST]: the inhibition in vivo at 0.001 mg/kg was determined as 92%.

Take `CCCCC(C)(O)C/C=C/[C@H]1[C@H](O)CC(=O)[C@@H]1C/C=C\C/C=C/C(=O)OC` (stereo not given in full): 0.001 mg/kg produced 0% inhibition in vivo.

The species entered for the next assay is Canis familiaris. Nature of the assay: Relative gastric antisecretory effect in histamine-stimulated gastric fistula (GF) dogs. The conditions noted are these: Canis lupus familiaris, Stomach.
`CCCCC(C)(O)C/C=C/[C@H]1[C@H](O)CC(=O)[C@@H]1C/C=C\C=C\CC(=O)OC` (stereo not given in full) came in with a Relative potency of 0.31.

With `CCCCC(C)(O)C/C=C/[C@H]1[C@H](O)CC(=O)[C@@H]1CCCCCCC(=O)OC` (stereo not given in full) [MISOPROSTOL], the Relative potency came to 0.08.

Molecule `CCCCC(C)(O)C/C=C/[C@H]1[C@H](O)CC(=O)[C@@H]1CC/C=C\CCC(=O)OC` (stereo not given in full) [ENISOPROST] registered a Relative potency of 1.

The species entered for another assay is Rattus norvegicus. Nature of the assay: Effect determining the diarrheagenic activity in rats.
Conditions: not given
In kind it is functional. The essentials: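 Adult male Charles River rats (210–230 g), housed singly and fasted 24 h, n = 6–12. Logarithmically graded oral doses were given. Diarrhea was scored all-or-none hourly to 8 h. ED50 and approximate asymptotic 95% confidence limits came from a maximum-likelihood logistic dose–response fit.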
For `CCCCC(C)(O)C/C=C/[C@H]1[C@H](O)CC(=O)[C@@H]1C/C=C\C=C\CC(=O)OC` (stereo not given in full), the 50% effect level (ED50) was put at a dose of 570 µg/kg.

For `CCCCC(C)(O)C/C=C/[C@H]1[C@H](O)CC(=O)[C@@H]1CC/C=C\CCC(=O)OC` (stereo not given in full) [ENISOPROST], the 50% effect level (ED50) was put at a dose of 62 µg/kg.

Another assay is filed under the species Canis familiaris. Nature of the assay: Oral gastric antisecretory effect in histamine-stimulated Heidenhain Pouch (HP) dogs. Format: functional. Particulars: Canis lupus familiaris, Stomach, in the assay text read “gastric fistula (GF)” for “Heidenhain Pouch (HP)”. The essentials:
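Conscious gastric fistula dogs, 4–12 per dose, three doses. After a 30-min basal period, drug was given intragastrically via dosing plug and the cannula closed for 30 min. Histamine was then infused at 15 μg/kg per h, with 30-min collections for 4 h. Acid was titrated to pH 7.0. ED50 is the dose giving 50% inhibition of 4-h total acid output. Relative potency and 95% limits came from bioassay analysis.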
As to `CCCCC(C)(O)C/C=C/[C@H]1[C@H](O)CC(=O)[C@@H]1C/C=C\C=C\CC(=O)OC` (stereo not given in full), it took a dose of 0.08 µg/kg to reach the 50% effect level (ED50).

For the molecule `CCCCC(C)(O)C/C=C/[C@H]1[C@H](O)CC(=O)[C@@H]1CCCCCCC(=O)OC` (stereo not given in full) [MISOPROSTOL], it took a dose of 0.28 µg/kg to reach the 50% effect level (ED50).

In turn, `CCCCC(C)(O)C/C=C/[C@H]1[C@H](O)CC(=O)[C@@H]1CC/C=C\CCC(=O)OC` (stereo not given in full) [ENISOPROST] returned an ED50 of 0.05 µg/kg.
